An excerpt weighted towards active compounds, which were near 3% of everything screened.
aDG glyco up – increases alpha dystroglycan glycosylation | Pro5-aDG cells, alpha-DG glycosylation AlphaScreen (IIH6); 0% Pro5, 100% B10-LARGE cell signal | activation, % at 10 µM | 360,000 tested, 0.22% active | AID 624168;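 active means activation of at least 8% versus controls, or a plate z-score of at least 8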;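 further: Pro5 are CHO cells carrying HIG-tagged alpha-DG that lacks glycosylation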
NPR2 activator – GC-B (human) receptor activation; P20594; activation, % at 10 µM; HEK293-GC-B cells, CNP EC30, cGMP TR-FRET; 0% at EC30 CNP, 100% saturating CNP; 370,000 tested, 0.11% active;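 active means activation at 10 µM reaching about 35% in either raw or pattern-adjusted values, limit read from the data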
Target sequence (P20594 whole entry, looked up): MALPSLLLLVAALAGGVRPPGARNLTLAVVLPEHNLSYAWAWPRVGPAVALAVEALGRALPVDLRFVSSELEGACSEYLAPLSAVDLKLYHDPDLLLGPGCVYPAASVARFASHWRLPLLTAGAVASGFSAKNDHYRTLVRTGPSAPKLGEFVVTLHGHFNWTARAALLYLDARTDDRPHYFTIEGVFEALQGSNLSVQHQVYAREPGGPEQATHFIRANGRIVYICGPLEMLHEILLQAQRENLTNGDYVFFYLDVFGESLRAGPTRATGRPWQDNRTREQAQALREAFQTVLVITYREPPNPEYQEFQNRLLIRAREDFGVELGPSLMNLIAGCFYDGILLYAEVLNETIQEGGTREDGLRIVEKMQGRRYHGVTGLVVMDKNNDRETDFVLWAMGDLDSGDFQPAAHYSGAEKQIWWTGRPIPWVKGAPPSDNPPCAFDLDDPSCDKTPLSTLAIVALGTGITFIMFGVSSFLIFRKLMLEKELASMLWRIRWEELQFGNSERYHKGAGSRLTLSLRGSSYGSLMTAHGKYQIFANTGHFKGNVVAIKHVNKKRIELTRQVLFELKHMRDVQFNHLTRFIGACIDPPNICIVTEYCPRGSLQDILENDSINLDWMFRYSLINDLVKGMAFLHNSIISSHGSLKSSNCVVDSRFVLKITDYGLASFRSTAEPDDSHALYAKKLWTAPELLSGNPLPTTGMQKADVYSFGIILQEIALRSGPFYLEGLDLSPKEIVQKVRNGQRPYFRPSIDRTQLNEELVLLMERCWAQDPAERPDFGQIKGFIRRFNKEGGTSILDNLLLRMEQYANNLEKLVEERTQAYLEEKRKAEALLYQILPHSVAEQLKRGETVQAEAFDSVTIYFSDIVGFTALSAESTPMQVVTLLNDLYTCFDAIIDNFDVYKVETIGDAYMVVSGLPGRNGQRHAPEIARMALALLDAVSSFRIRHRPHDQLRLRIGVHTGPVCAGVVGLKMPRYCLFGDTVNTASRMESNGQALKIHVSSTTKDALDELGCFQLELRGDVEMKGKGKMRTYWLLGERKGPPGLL
GC-A act – GC-A (human) enzyme activation; AID 1671463; P16066; HEK293 GC-A cells, cGMP TR-FRET, EC30 ANP; 0% at EC30 ANP, 100% saturating ANP; activation, % at 10 µM; 370,000 tested, 0.14% active; in the data active means activation above about 40%
Hep lipid drop – modulators of hepatic lipid droplet formation | 240,000 tested, 0.4% active | AID 1656 | inhibition, % at 6.5 µM | AML12 mouse hepatocytes, oleate lipid droplets, BODIPY imaging;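 active means lipid droplet intensity inhibited by at least 50%, with more than 500 cells counted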
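Test system: AML12 hepatocytes (mouse); reagent: oleate loading, 100 µM; dosing: one dose, 6.5 µM compound; incubation: overnight exposure; signal: fluorescence imaging, 20x objective, two fields per well; read-out basis: % inhibition of corrected integrated BODIPY droplet signal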
GRIN3A LBD mod – modulates the human NR3A ligand-binding domain. NR3A LBD differential scanning fluorimetry, Tm shift; 0% = protein alone, 100% = glycine-bound protein. AID 1259313. Tm shift relative to glycine control, % at 25 µM. 340,000 tested, 2.5% active;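 active means melting temperature shift of at least 10% of the positive control shift, at one fixed dose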
GASC-1 inh – human JMJD2C demethylase inhibition; Q9H3R0; GST-JMJD2C(1-420) H3K9me3 demethylation, DELFIA europium; inhibition, % at 2.35 µM; 330,000 tested, 0.069% active; AID 2099;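 active means more than half of a compound's replicate wells show inhibition beyond 50%, single wells judged on their own value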;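 further: signal counts dimethyl H3K9 product captured on neutravidin plate; 0% = median of DMSO wells and 100% = 0.3 times that DMSO median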
* marks the source's active call; other numbers are inactive results; . = no result shown.

SMILES	aDG glyco up	NPR2 activator	GC-A act	Hep lipid drop	GRIN3A LBD mod	GASC-1 inh
Cn1c(SCC(=O)Nc2cccc(S(=O)(=O)N3CCOCC3)c2)nnc1-c1ccncc1	0	2	2	-6	1	13
N#Cc1c(N)n(-c2ccccc2)c(=O)c2cc([N+](=O)[O-])ccc12	0	2	5	-2	25*	2
O=C(Nc1ccc(-c2cn3ccsc3n2)cc1)C1CCCC1	0	1	2	.	-3	-2
COC(=O)c1sc(NC(=O)c2cc(-c3ccccc3)nc3ccccc23)c(C#N)c1C	0	5	4	.	21*	8
COC(=O)[C@]12C[C@H](CC(=O)N3CCCC3)C(=O)N(Cc3cccc4ccccc34)C1=C[C@H](COCc1ccccc1)O[C@@H]2C	.	5	-4	.	.	.
COc1ccc(N(C)C(=O)c2cn(CC(C)C)c(=O)c3cc(OC)c(OC)cc23)cc1	0	-5	-9	.	-1	-11
CCOC(=O)c1[nH]c2ccc(F)cc2c1NC(=O)C1=COCCO1	0	0	-1	9	20*	2
Oc1ccc(/C=N/Nc2ccc(C(F)(F)F)cn2)cc1	0	-12	-7	5	26*	2
COC(=O)[C@]12C[C@H](CC(=O)NCCCN3CCCC3=O)C(=O)N(Cc3ccc4c(c3)OCO4)C1=C[C@H](C(C)C)O[C@@H]2C1CC1	.	1	-2	.	.	.
CCCOc1ccc(CNC(=S)N/N=C/c2ccc([N+](=O)[O-])cc2)cc1	0	-4	-3	-10	11*	-3
COc1cccc(N2CCN(CC(=O)NCc3ccc(F)cc3)CC2)c1	.	5	1	.	.	.
O=C(NCc1ccccc1)C(c1ccco1)N1CCN(CCN2CCOCC2)CC1 (stereo not drawn)	.	4	0	.	.	.
Cc1ccc(-n2c(SCC(=O)Nc3ccc(OCc4ccccc4)cc3)nnc2-c2ccco2)cc1	.	0	-1	.	.	.
O=C(c1ccc2nc(Cc3cccc(Cl)c3)oc2c1)N1CCC(O)CC1	0	-3	2	-3	0	-1
COc1ccc(S(=O)(=O)N2CCC(c3nc4ccccc4o3)CC2)c(OC)c1	.	-9	-4	.	.	.
O=C(/C=C/c1ccc(Cl)cc1)Nc1ccc(N2CCOCC2)cc1	0	-2	5	6	-13	6
CC(C)(C)c1ccc(-c2nnc(SCc3cccc4ccccc34)n2Cc2ccco2)cc1	.	20	-4	.	.	.
O=S(=O)(Nc1ccccc1-c1ccccc1)c1ccccc1	1	-3	4	.	14*	.
Cc1ccc(S(=O)(=O)N/N=C\c2cn(-c3ccccc3)nc2-c2ccccc2)cc1	0	2	1	.	29*	-2
O=C(CN1CCC(C(=O)c2ccc(F)cc2)CC1)Nc1ccccc1Cl	0	0	-1	-6	-4	6
COc1cnc(-c2ccccn2)nc1NC(C)C	7.1*	4	3	-21	-2	-18
O=C(c1cccnc1)N(Cc1ccccc1)C(c1ccccc1)c1nc2ccccc2[nH]1 (stereo not drawn)	0	-7	-17	.	.	.
O=C(Nc1nc2cc3c(cc2s1)OCCO3)C1=COCCO1	0	4	1	-2	11*	-1
Fc1cccc(CNC(=S)OC2CCC23CCC(c2ccccc2)CC3)c1 (stereo not drawn)	.	-2	0	.	.	.
O=C(Nc1ccccc1)Nc1ccc2ccccc2c1	0	-1	-6	-19	26*	-7
CCCS(=O)(=O)c1c(S(=O)(=O)CCC)c2ccc(C(N)=O)cn2c1C(=O)c1ccc(OC)cc1	0	56*	39	-12	1	19
COc1ccc(OC)c(/C=C/C(=O)N2C(=O)c3cccc(N)c3C2=O)c1	0	-9	1	-21	11*	-1
CCC(CNc1cc(OC)cc2cccnc12)NC1CCCCC1 (stereo not drawn)	7.1*	-7	-7	-1	-1	-1
C/C(=N\NC(=O)c1ccccc1O)C1C(=O)c2ccccc2C1=O	0	-9	3	11	12*	18
COC1OC(O)C(NC(=O)C(F)(F)F)CC1O (stereo not drawn)	0	-3	0	.	1	.

High-throughput results from PubChem.
